Measured values from different studies.
Lines come from different studies, so protocols differ.
HTR2A: 5-hydroxytryptamine receptor 2A (HTR2A, Homo sapiens, UniProt P28223)
PFF0160c: Dihydroorotate dehydrogenase (quinone), mitochondrial (PFF0160c, Plasmodium falciparum, UniProt Q08210)

| SMILES | target | test | IC50 [µM] |
| --- | --- | --- | --- |
| CC(C)N(CCc1c[nH]c2cccc(OC(=O)CCCC(=O)O)c12)C(C)C | HTR2A | ligand displacement, radioligand | 5.7 |
| Cn1nc2c(=O)n(C3CC3)cnc2c1[C@](O)(c1ccc(C(F)(F)F)c(C#N)c1)C(F)(F)F | PFF0160c | enzyme activity, inhibitor | 0.0126 |
| COC(=O)c1cc(N(C)C(=O)c2ccn3ncc(-c4ccc(C(=O)O)cc4)c3c2)ccc1Cl | Serine/threonine-protein kinase WNK1 (WNK1, Homo sapiens, UniProt Q9H4A3) | enzyme activity, inhibitor | > 30 |
| CCn1cnc2c([C@@](O)(CC)c3ccc(C(F)(F)F)nc3)n(C)nc2c1=O | PFF0160c | enzyme activity, inhibitor | 0.056 |
| CNC(=O)c1ccc(-c2cnn3ccc(C(=O)N(C)c4ccc(Cl)c(C(=O)O)c4)cc23)cc1 | Thromboxane A2 receptor (TBXA2R, Homo sapiens, UniProt P21731) | cell-free assay | > 30 |
| COc1ccc(COCCN(C)C(C)Cc2ccc(O)cc2)cc1 (stereo not shown) | HTR2A | calcium signal, antagonist | 16.9 |
| Cn1nc2c(=O)n(C3CC3)ccc2c1[C@](O)(c1ccc(C(F)(F)F)c(C#N)c1)C1CC1 | PFF0160c | enzyme activity, inhibitor | 0.02 |
| Oc1ccc(C2=CCN(CC3CC34CC4)CC2)cc1 (stereo not shown) | HTR2A | calcium signal, antagonist | 6.23 |
| Cn1nccc1[C@]1(CNC(=O)c2ccc(F)c(F)c2-c2ccc(C(F)(F)F)cc2)NC(=O)NC1=O | Mucosa-associated lymphoid tissue lymphoma translocation protein 1 (MALT1, Homo sapiens, UniProt Q9UDY8) | enzyme activity, inhibitor | > 100 |
| Cc1nc(Nc2ccc(CC(=O)O)cc2)nc(Nc2ccc(F)c(C(F)(F)F)c2)c1C | cGMP-specific 3',5'-cyclic phosphodiesterase (PDE5A, Homo sapiens, UniProt O76074) | enzyme activity, inhibitor, FP | ~1.5 |
